Data reported in ChEMBL document CHEMBL4765405, “Design, synthesis and biological activities of novel pleuromutilin derivatives with a substituted triazole moiety as potent antibacterial agents” (Eur J Med Chem, 2020).
≈ marks a conversion by molar mass, not a printed value.

Key:
Type in all cases: functional
Staphylococcus aureus [1] = test: Antibacterial activity against methicillin-resistant Staphylococcus aureus ATCC 43300 after 24 hrs by CLSI based broth micro dilution method
Procedure, shortened: (§1)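 Broth microdilution run per CLSI. MRSA ATCC 43300 served as the QC strain, with the CLSI QC range as reference. S. aureus AD3 and 144 are clinical isolates from Guangdong Province. Pleuromutilin and tiamulin were run as reference drugs.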

Staphylococcus aureus [2] = test: Antibacterial activity against Staphylococcus aureus ATCC 29213 after 24 hrs by CLSI based broth micro dilution method; procedure, shortened: as §1
Staphylococcus aureus [3] = test: Antibacterial activity against Staphylococcus aureus AD3 after 24 hrs by CLSI based broth micro dilution method
Procedure, shortened: (§2)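 CLSI broth microdilution MIC against S. aureus ATCC 43300 (MRSA), ATCC 29213, clinical isolates AD3 and 144 (Guangdong Province), and E. coli ATCC 25922; ATCC 43300 served as QC strain, with the CLSI quality control range as reference.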

Staphylococcus aureus [4] = test: Antibacterial activity against Staphylococcus aureus 144 after 24 hrs by CLSI based broth micro dilution method; procedure, shortened: as §1
Escherichia coli [5] = test: Antibacterial activity against Escherichia coli ATCC 25922 after 24 hrs by CLSI based broth micro dilution method; procedure, shortened: as §2
Staphylococcus aureus [6] = test: Bactericidal activity against methicillin-resistant Staphylococcus aureus ATCC 43300 preincubated 16 to 20 hrs followed by subculturing and measured after over night
Procedure, shortened: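 MBC determined by the CLSI broth microdilution method against MRSA ATCC 43300, with ATCC 43300 also serving as the QC strain. Pleuromutilin and tiamulin were reference drugs.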

Staphylococcus aureus [7] = test: Bactericidal activity against Staphylococcus aureus ATCC 29213 preincubated 16 to 20 hrs followed by subculturing and measured after over night
Procedure, shortened: (§3)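 MBC by CLSI broth microdilution on the same strain panel: S. aureus ATCC 43300, ATCC 29213, clinical isolates AD3 and 144, E. coli ATCC 25922; ATCC 43300 served as QC strain.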

Staphylococcus aureus [8] = test: Bactericidal activity against Staphylococcus aureus AD3 preincubated 16 to 20 hrs followed by subculturing and measured after over night; procedure, shortened: as §3
Staphylococcus aureus [9] = test: Bactericidal activity against Staphylococcus aureus 144 preincubated 16 to 20 hrs followed by subculturing and measured after over night; procedure, shortened: as §3
Escherichia coli [10] = test: Bactericidal activity against Escherichia coli ATCC 25922 preincubated 16 to 20 hrs followed by subculturing and measured after over night; procedure, shortened: as §3
[11] = Ratio of MBC for bactericidal activity against methicillin-resistant Staphylococcus aureus ATCC 43300 to MIC for antibacterial activity against methicillin-resistant Staphylococcus aureus ATCC 4330

SMILES	MIC (Staphylococcus aureus [1]) [µg/mL]	MIC (Staphylococcus aureus [2]) [µg/mL]	MIC (Staphylococcus aureus [3]) [µg/mL]	MIC (Staphylococcus aureus [4]) [µg/mL]	MIC (Escherichia coli [5]) [µg/mL]	MBC (Staphylococcus aureus [6]) [µg/mL]	MBC (Staphylococcus aureus [7]) [µg/mL]	MBC (Staphylococcus aureus [8]) [µg/mL]	MBC (Staphylococcus aureus [9]) [µg/mL]	MBC (Escherichia coli [10]) [µg/mL]	Ratio [11]
C=C[C@]1(C)C[C@@H](OC(=O)CSc2ccccc2NC(=O)Cn2cc(CN3CCCC(CO)C3)nn2)[C@]2(C)[C@H](C)CC[C@]3(CCC(=O)[C@H]32)[C@@H](C)[C@@H]1O (stereo partly specified)	0.5 (≈ 0.693 µM)	0.5 (≈ 0.693 µM)	0.5 (≈ 0.693 µM)	0.5 (≈ 0.693 µM)	> 32	0.5 (≈ 0.693 µM)	0.5 (≈ 0.693 µM)	1 (≈ 1.39 µM)	0.5 (≈ 0.693 µM)	> 32	1
C=C[C@]1(C)C[C@@H](OC(=O)CSc2ccccc2NC(=O)Cn2cc(CN3CCOCC3)nn2)[C@]2(C)[C@H](C)CC[C@]3(CCC(=O)[C@H]32)[C@@H](C)[C@@H]1O	0.5 (≈ 0.721 µM)	0.5 (≈ 0.721 µM)	1 (≈ 1.44 µM)	1 (≈ 1.44 µM)	> 32	1 (≈ 1.44 µM)	0.5 (≈ 0.721 µM)	2 (≈ 2.88 µM)	1 (≈ 1.44 µM)	> 32	1
C=C[C@]1(C)C[C@@H](OC(=O)CSc2ccccc2NC(=O)Cn2cc(CN3CCN(c4ccc(O)cc4)CC3)nn2)[C@]2(C)[C@H](C)CC[C@]3(CCC(=O)[C@H]32)[C@@H](C)[C@@H]1O	2 (≈ 2.55 µM)	2 (≈ 2.55 µM)	2 (≈ 2.55 µM)	2 (≈ 2.55 µM)	> 32	4 (≈ 5.1 µM)	4 (≈ 5.1 µM)	4 (≈ 5.1 µM)	8 (≈ 10.2 µM)	> 32	1
C=C[C@]1(C)C[C@@H](OC(=O)CSc2ccccc2NC(=O)Cn2cc(CN3CCN(c4ccccc4[N+](=O)[O-])CC3)nn2)[C@]2(C)[C@H](C)CC[C@]3(CCC(=O)[C@H]32)[C@@H](C)[C@@H]1O	0.5 (≈ 0.614 µM)	0.25 (≈ 0.307 µM)	0.5 (≈ 0.614 µM)	0.5 (≈ 0.614 µM)	> 32	1 (≈ 1.23 µM)	0.25 (≈ 0.307 µM)	1 (≈ 1.23 µM)	2 (≈ 2.46 µM)	> 32	1
C=C[C@]1(C)C[C@@H](OC(=O)CSc2ccccc2NC(=O)Cn2cc(CN3CCN(c4cccc(F)c4)CC3)nn2)[C@]2(C)[C@H](C)CC[C@]3(CCC(=O)[C@H]32)[C@@H](C)[C@@H]1O	1 (≈ 1.27 µM)	0.5 (≈ 0.635 µM)	0.5 (≈ 0.635 µM)	1 (≈ 1.27 µM)	> 32	2 (≈ 2.54 µM)	0.5 (≈ 0.635 µM)	1 (≈ 1.27 µM)	2 (≈ 2.54 µM)	> 32	1
C=C[C@]1(C)C[C@@H](OC(=O)CSc2ccccc2NC(=O)Cn2cc(CN3CCN(c4cccc(C)c4)CC3)nn2)[C@]2(C)[C@H](C)CC[C@]3(CCC(=O)[C@H]32)[C@@H](C)[C@@H]1O	1 (≈ 1.28 µM)	1 (≈ 1.28 µM)	2 (≈ 2.55 µM)	1 (≈ 1.28 µM)	> 32	1 (≈ 1.28 µM)	2 (≈ 2.55 µM)	4 (≈ 5.11 µM)	8 (≈ 10.2 µM)	> 32	1
C=C[C@]1(C)C[C@@H](OC(=O)CSc2ccccc2NC(=O)Cn2cc(CN3CCN(c4ccccc4C)CC3)nn2)[C@]2(C)[C@H](C)CC[C@]3(CCC(=O)[C@H]32)[C@@H](C)[C@@H]1O	1 (≈ 1.28 µM)	1 (≈ 1.28 µM)	2 (≈ 2.55 µM)	1 (≈ 1.28 µM)	> 32	1 (≈ 1.28 µM)	2 (≈ 2.55 µM)	4 (≈ 5.11 µM)	4 (≈ 5.11 µM)	> 32	1
C=C[C@]1(C)C[C@@H](OC(=O)CSc2ccccc2NC(=O)Cn2cc(CN3CCN(c4ccccc4)CC3)nn2)[C@]2(C)[C@H](C)CC[C@]3(CCC(=O)[C@H]32)[C@@H](C)[C@@H]1O	0.5 (≈ 0.65 µM)	0.5 (≈ 0.65 µM)	0.5 (≈ 0.65 µM)	1 (≈ 1.3 µM)	> 32	0.5 (≈ 0.65 µM)	0.5 (≈ 0.65 µM)	1 (≈ 1.3 µM)	2 (≈ 2.6 µM)	> 32	1
C=C[C@]1(C)C[C@@H](OC(=O)CSc2ccccc2NC(=O)Cn2cc(CN3CCN(c4ccc(F)cc4)CC3)nn2)[C@]2(C)[C@H](C)CC[C@]3(CCC(=O)[C@H]32)[C@@H](C)[C@@H]1O	1 (≈ 1.27 µM)	0.5 (≈ 0.635 µM)	0.5 (≈ 0.635 µM)	1 (≈ 1.27 µM)	> 32	1 (≈ 1.27 µM)	0.5 (≈ 0.635 µM)	1 (≈ 1.27 µM)	2 (≈ 2.54 µM)	> 32	1
C=C[C@]1(C)C[C@@H](OC(=O)CSc2ccccc2NC(=O)Cn2cc(CN3CCC(O)CC3)nn2)[C@]2(C)[C@H](C)CC[C@]3(CCC(=O)[C@H]32)[C@@H](C)[C@@H]1O	1 (≈ 1.41 µM)	1 (≈ 1.41 µM)	1 (≈ 1.41 µM)	1 (≈ 1.41 µM)	> 32	2 (≈ 2.83 µM)	1 (≈ 1.41 µM)	1 (≈ 1.41 µM)	2 (≈ 2.83 µM)	> 32	1
C=C[C@]1(C)C[C@@H](OC(=O)CSc2ccccc2NC(=O)Cn2cc(CN3CCN(c4ccc(Cl)cc4)CC3)nn2)[C@]2(C)[C@H](C)CC[C@]3(CCC(=O)[C@H]32)[C@@H](C)[C@@H]1O	0.5 (≈ 0.622 µM)	1 (≈ 1.24 µM)	2 (≈ 2.49 µM)	2 (≈ 2.49 µM)	> 32	1 (≈ 1.24 µM)	4 (≈ 4.98 µM)	4 (≈ 4.98 µM)	2 (≈ 2.49 µM)	> 32	1
C=C[C@]1(C)C[C@@H](OC(=O)CSc2ccccc2NC(=O)Cn2cc(CN3CCN(c4ccc(OC)cc4)CC3)nn2)[C@]2(C)[C@H](C)CC[C@]3(CCC(=O)[C@H]32)[C@@H](C)[C@@H]1O	1 (≈ 1.25 µM)	0.5 (≈ 0.626 µM)	1 (≈ 1.25 µM)	1 (≈ 1.25 µM)	> 32	1 (≈ 1.25 µM)	0.5 (≈ 0.626 µM)	1 (≈ 1.25 µM)	2 (≈ 2.5 µM)	> 32	1
C=C[C@]1(C)C[C@@H](OC(=O)CSc2ccccc2NC(=O)Cn2cc(CN3CCCC3)nn2)[C@]2(C)[C@H](C)CC[C@]3(CCC(=O)[C@H]32)[C@@H](C)[C@@H]1O	0.25 (≈ 0.369 µM)	0.25 (≈ 0.369 µM)	0.25 (≈ 0.369 µM)	0.25 (≈ 0.369 µM)	> 32	0.5 (≈ 0.738 µM)	4 (≈ 5.9 µM)	0.5 (≈ 0.738 µM)	0.5 (≈ 0.738 µM)	> 32	1
C=C[C@]1(C)C[C@@H](OC(=O)CSc2ccccc2NC(=O)Cn2cc(CN3CCCCC3)nn2)[C@]2(C)[C@H](C)CC[C@]3(CCC(=O)[C@H]32)[C@@H](C)[C@@H]1O	0.5 (≈ 0.723 µM)	0.5 (≈ 0.723 µM)	0.5 (≈ 0.723 µM)	1 (≈ 1.45 µM)	> 32	2 (≈ 2.89 µM)	0.5 (≈ 0.723 µM)	0.5 (≈ 0.723 µM)	1 (≈ 1.45 µM)	> 32	1
C=C[C@]1(C)C[C@@H](OC(=O)CSc2ccccc2NC(=O)Cn2cc(CN3CCN(c4ccc(C)cc4)CC3)nn2)[C@]2(C)[C@H](C)CC[C@]3(CCC(=O)[C@H]32)[C@@H](C)[C@@H]1O	1 (≈ 1.28 µM)	0.5 (≈ 0.639 µM)	1 (≈ 1.28 µM)	1 (≈ 1.28 µM)	> 32	4 (≈ 5.11 µM)	0.5 (≈ 0.639 µM)	2 (≈ 2.55 µM)	2 (≈ 2.55 µM)	> 32	1
C=C[C@]1(C)C[C@@H](OC(=O)CSc2ccccc2NC(=O)Cn2cc(CN3CCN(c4ccccc4OC)CC3)nn2)[C@]2(C)[C@H](C)CC[C@]3(CCC(=O)[C@H]32)[C@@H](C)[C@@H]1O	0.5 (≈ 0.626 µM)	1 (≈ 1.25 µM)	1 (≈ 1.25 µM)	1 (≈ 1.25 µM)	> 32	1 (≈ 1.25 µM)	2 (≈ 2.5 µM)	2 (≈ 2.5 µM)	4 (≈ 5.01 µM)	> 32	1
C=C[C@]1(C)C[C@@H](OC(=O)CO)[C@]2(C)[C@H](C)CC[C@]3(CCC(=O)[C@H]32)[C@@H](C)[C@@H]1O [PLEUROMULIN]	2 (≈ 5.28 µM)	1 (≈ 2.64 µM)	2 (≈ 5.28 µM)	2 (≈ 5.28 µM)		4 (≈ 10.6 µM)	2 (≈ 5.28 µM)	4 (≈ 10.6 µM)	4 (≈ 10.6 µM)		
C=C[C@]1(C)C[C@@H](OC(=O)CSc2ccccc2NC(=O)Cn2cc(CN3CCN(C)CC3)nn2)[C@]2(C)[C@H](C)CC[C@]3(CCC(=O)[C@H]32)[C@@H](C)[C@@H]1O	0.25 (≈ 0.354 µM)	0.25 (≈ 0.354 µM)	0.5 (≈ 0.707 µM)	0.5 (≈ 0.707 µM)	> 32	0.5 (≈ 0.707 µM)	0.5 (≈ 0.707 µM)	1 (≈ 1.41 µM)	2 (≈ 2.83 µM)	> 32	1
C=C[C@]1(C)C[C@@H](OC(=O)CSc2ccccc2NC(=O)Cn2cc(CN3CCN(c4cccc(Cl)c4)CC3)nn2)[C@]2(C)[C@H](C)CC[C@]3(CCC(=O)[C@H]32)[C@@H](C)[C@@H]1O	2 (≈ 2.49 µM)	1 (≈ 1.24 µM)	2 (≈ 2.49 µM)	2 (≈ 2.49 µM)	> 32	4 (≈ 4.98 µM)	1 (≈ 1.24 µM)	2 (≈ 2.49 µM)	4 (≈ 4.98 µM)	> 32	1
